Results reported in publication PMC6543826 (Bioorganic chemistry, 2018).
“And” between values parts separate entries of the source, which are not always exact repeats. Equal values may be shown once. Read-outs that look alike come from different tables or passages of the source. One block for each molecule: values may come before it.

Columns and labels:
ERK2 = ERK2 (Rattus norvegicus, UniProt P63086); experiment: in vitro radioactive kinase assay, Ets-1 phosphorylation by ERK2; type: biochemical; conditions: 100 μM ATP /10mM Ets-1
Method in brief: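 Activated rat ERK2 (2 nM) was tested with His-Ets-1 (1–138) at 28–30 °C in HEPES pH 7.5 buffer with 11 mM MgCl2, BSA and 5% DMSO. Reactions were started with [γ-32P]ATP (10 or 100 μM).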

SK-OV-3 = experiment: cells; type: cell-based; conditions: SK-OV-3, 10^−5 M, 48 h
ACHN = experiment: cells; type: cell-based; conditions: 10^−5 M, 48 h
RXF 393 = experiment: cells; type: cell-based; conditions: RXF 393, 10^−5 M, 48 h
K-562 = experiment: cells; type: cell-based; conditions: K-562, 10^−5 M, 48 h
M14 = experiment: cells; type: cell-based; conditions: M14, 10^−5 M, 48 h
PC-3 = experiment: cells; type: cell-based; conditions: PC-3, 10^−5 M, 48 h
NCI-H322M = experiment: cells; type: cell-based; conditions: 10^−5 M, 48 h
RPMI-8226 = experiment: cells; type: cell-based; conditions: RPMI-8226, 10^−5 M, 48 h
NCI-H522 = experiment: cells; type: cell-based; conditions: NCI-H522, 10^−5 M, 48 h
EKVX = experiment: NCI-60 SRB screen, Non-small cell lung cancer; type: cell-based, human; conditions: 10^−5 M, 48 h
MCF7 = experiment: cells; type: cell-based; conditions: MCF7, 10^−5 M, 48 h
HOP-92 = experiment: cells; type: cell-based; conditions: HOP-92, 10^−5 M, 48 h
SN12C = experiment: cells; type: cell-based; conditions: 10^−5 M, 48 h
OVCAR-3 = experiment: cells; type: cell-based; conditions: OVCAR-3, 10^−5 M, 48 h
A549/ATCC = experiment: cells; type: cell-based; conditions: A549/ATCC, 10^−5 M, 48 h
[1] = system: NCI-60 panel of tumor cell lines; conditions: for Average G%: average over tested NCI-60 cell lines, 10^−5 M (10 μM), 48 h
MOLT-4 = experiment: cells; type: cell-based; conditions: MOLT-4, 10^−5 M, 48 h
DU-145 = experiment: cells; type: cell-based; conditions: DU-145, 10^−5 M, 48 h
OVCAR-8 = experiment: cells; type: cell-based; conditions: OVCAR-8, 10^−5 M, 48 h
SK-MEL-28 = experiment: cells; type: cell-based; conditions: SK-MEL-28, 10^−5 M, 48 h
OVCAR-5 = experiment: cells; type: cell-based; conditions: OVCAR-5, 10^−5 M, 48 h
SNB-19 = experiment: cells; type: cell-based; conditions: SNB-19, 10^−5 M, 48 h
HCT-116 = experiment: cells; type: cell-based; conditions: HCT-116, 10^−5 M, 48 h
OVCAR-4 = experiment: cells; type: cell-based; conditions: OVCAR-4, 10^−5 M, 48 h
A498 = experiment: NCI-60 SRB screen, Renal cancer; type: cell-based, human; conditions: A498, 10^−5 M, 48 h
SF-539 = experiment: cells; type: cell-based; conditions: SF-539, 10^−5 M, 48 h
LOX IMVI = experiment: cells; type: cell-based; conditions: 10^−5 M, 48 h
SK-MEL-2 = experiment: cells; type: cell-based; conditions: SK-MEL-2, 10^−5 M, 48 h
SK-MEL-5 = experiment: cells; type: cell-based; conditions: SK-MEL-5, 10^−5 M, 48 h
NCI-H460 = experiment: cells; type: cell-based; conditions: NCI-H460, 10^−5 M, 48 h
BT-549 = experiment: cells; type: cell-based; conditions: BT-549, 10^−5 M, 48 h
UO-31 = experiment: cells; type: cell-based; conditions: UO-31, 10^−5 M, 48 h
HCT-15 = experiment: cells; type: cell-based; conditions: HCT-15, 10^−5 M, 48 h
MALME-3M = experiment: cells; type: cell-based; conditions: MALME-3M, 10^−5 M, 48 h
HT29 = experiment: cells; type: cell-based; conditions: HT29, 10^−5 M, 48 h
U251 = experiment: cells; type: cell-based; conditions: U251, 10^−5 M, 48 h
HOP-62 = experiment: cells; type: cell-based; conditions: HOP-62, 10^−5 M, 48 h
SF-268 = experiment: cells; type: cell-based; conditions: SF-268, 10^−5 M, 48 h
NCI-H23 = experiment: cells; type: cell-based; conditions: NCI-H23, 10^−5 M, 48 h
HCC-2998 = experiment: cells; type: cell-based; conditions: HCC-2998, 10^−5 M, 48 h
UACC-62 = experiment: cells; type: cell-based; conditions: UACC-62, 10^−5 M, 48 h
MDA-MB-435 = experiment: cells; type: cell-based; conditions: MDA-MB-435, 10^−5 M, 48 h
MDA-MB-468 = experiment: cells; type: cell-based; conditions: MDA-MB-468, 10^−5 M, 48 h
T-47D = experiment: cells; type: cell-based; conditions: T-47D, 10^−5 M, 48 h
KM 12 = experiment: cells; type: cell-based; conditions: KM 12, 10^−5 M, 48 h
IGROV1 = experiment: cells; type: cell-based; conditions: IGROV1, 10^−5 M, 48 h
NCI-H226 = experiment: cells; type: cell-based; conditions: NCI-H226, 10^−5 M, 48 h
SW-620 = experiment: cells; type: cell-based; conditions: SW-620, 10^−5 M, 48 h
SNB-75 = experiment: cells; type: cell-based; conditions: SNB-75, 10^−5 M, 48 h
CCRF-CEM = experiment: cells; type: cell-based; conditions: 10^−5 M, 48 h
SF-295 = experiment: cells; type: cell-based; conditions: SF-295, 10^−5 M, 48 h
SR = experiment: cells; type: cell-based; conditions: 10^−5 M, 48 h
HL-60 (TB) = experiment: cells; type: cell-based; conditions: HL-60(TB), 10^−5 M, 48 h
[2] = ERK2 IC50 at 100 μM ATP /10mM Ets-1, Table 4

Sequence of ERK2 (P63086 whole entry): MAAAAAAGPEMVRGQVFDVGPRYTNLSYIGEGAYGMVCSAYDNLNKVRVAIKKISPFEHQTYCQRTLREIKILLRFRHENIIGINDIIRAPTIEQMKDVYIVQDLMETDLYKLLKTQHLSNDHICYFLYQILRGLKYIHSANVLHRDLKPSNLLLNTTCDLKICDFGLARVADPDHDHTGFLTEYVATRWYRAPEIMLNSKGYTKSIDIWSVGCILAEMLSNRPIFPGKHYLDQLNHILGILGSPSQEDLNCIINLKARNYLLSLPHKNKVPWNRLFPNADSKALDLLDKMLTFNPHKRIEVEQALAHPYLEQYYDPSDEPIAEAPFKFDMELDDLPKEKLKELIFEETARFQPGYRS

- IC50 (ERK2; [2]): > 100 µM
Structure (SMILES): O=C1c2ccccc2C(=O)c2c1oc1c2c(=O)[nH]c2ccc(Br)cc21 [3c, 2-Bromonaphtho[2′,3′:4,5]furo[3,2-c]quinoline-6,7,12(5H)-trione]

- IC50 (ERK2; [2]): 59 ± 8.2 µM
Structure (SMILES): Cc1ccc2[nH]c(=O)c3c4c(oc3c2c1)C(=O)c1ccccc1C4=O [3d, 2-Methylnaphtho[2′,3′:4,5]furo[3,2-c]quinoline-6,7,12(5H)-trione]

Structure (SMILES): Cn1c(=O)c2c3c(oc2c2ccccc21)C(=O)c1ccccc1C3=O [3e, 5-Methylnaphtho[2′,3′:4,5]furo[3,2-c]quinoline-6,7,12(5H)-trione]
- Growth percent (G%) (SK-OV-3): 93.55%
- Growth percent (G%) (ACHN): 75.49%
- Growth percent (G%) (RXF 393): 100.91%
- Growth percent (G%) (K-562): 68.79%
- Growth percent (G%) (M14): 85.59%
- Growth percent (G%) (PC-3): 64.38%
- Growth percent (G%) (NCI-H322M): 96.16%
- Growth percent (G%) (RPMI-8226): 51.06%
- Growth percent (G%) (NCI-H522): 50.55%
- Growth percent (G%) (EKVX): 70.67%
- Growth percent (G%) (MCF7): 68.38%
- Growth percent (G%) (HOP-92): 100.92%
- Growth percent (G%) (SN12C): 81.84%
- Growth percent (G%) (OVCAR-3): 21.58%
- Growth percent (G%) (A549/ATCC): 81.67%
- NCI Cytotoxicity Screening Average G% ([1]; Table 4, 10 μM one-dose screen): 74%
- Average G% [1]: 74% and 74.32%
- Growth percent (G%) (MOLT-4): 2.39%
- Growth percent (G%) (DU-145): 90.97%
- Growth percent (G%) (OVCAR-8): 85.32%
- Growth percent (G%) (SK-MEL-28): 111.89%
- Growth percent (G%) (OVCAR-5): 119.92%
- Growth percent (G%) (SNB-19): 93.29%
- Growth percent (G%) (HCT-116): 71.69%
- IC50 (ERK2; [2]): 21 ± 5.6 µM
- Growth percent (G%) (OVCAR-4): 4.38%
- Growth percent (G%) (A498): 93.29%
- Growth percent (G%) (SF-539): 97.17%
- Growth percent (G%) (LOX IMVI): 76.59%
- Growth percent (G%) (SK-MEL-2): 92.64%
- Growth percent (G%) (SK-MEL-5): 76.95%
- Growth percent (G%) (NCI-H460): 78.50%
- Growth percent (G%) (BT-549): 77.38%
- Growth percent (G%) (UO-31): 54.76%
- Growth percent (G%) (HCT-15): 85.01%
- Growth percent (G%) (MALME-3M): 113.45%
- Growth percent (G%) (HT29): 73.69%
- Growth percent (G%) (U251): 90.22%
- Growth percent (G%) (HOP-62): 81.77%
- Growth percent (G%) (SF-268): 95.35%
- Growth percent (G%) (NCI-H23): 78.33%
- Growth percent (G%) (HCC-2998): 101.82%
- Growth percent (G%) (UACC-62): 77.03%
- Growth percent (G%) (MDA-MB-435): 103.73%
- Growth percent (G%) (MDA-MB-468): −9.91%
- Growth percent (G%) (T-47D): 9.70%
- Growth percent (G%) (KM 12): 91.54%
- Growth percent (G%) (IGROV1): 68.65%
- Growth percent (G%) (NCI-H226): 73.22%
- Growth percent (G%) (SW-620): 86.24%
- Growth percent (G%) (SNB-75): 64.39%
- Growth percent (G%) (CCRF-CEM): 19.07%

Structure (SMILES): CCn1c(=O)c2c(=O)c3c4c(oc3oc2c2ccccc21)C(=O)c1ccccc1C4=O [5b, 5-Ethyl-5H-naphthalen[2″,3″:4′,5′]furo[3′,2′:4′,5,6]pyrano[3,2-c]quinoline-6,7,8,13-tetraone]
- Growth percent (G%) (SF-295): 95.07%
- Growth percent (G%) (SK-OV-3): 102.05%
- Growth percent (G%) (ACHN): 79.61%
- Growth percent (G%) (RXF 393): 72.63%
- Growth percent (G%) (K-562): 28.57%
- Growth percent (G%) (M14): 89.81%
- Growth percent (G%) (PC-3): 81.82%
- Growth percent (G%) (NCI-H322M): 97.72%
- Growth percent (G%) (RPMI-8226): 33.49%
- Growth percent (G%) (NCI-H522): 65.5%
- Growth percent (G%) (MCF7): 92.37%
- Growth percent (G%) (HOP-92): 50.81%
- Growth percent (G%) (SR): 80.76%
- Growth percent (G%) (SN12C): 106.07%
- Growth percent (G%) (OVCAR-3): −16.31%
- Growth percent (G%) (A549/ATCC): 82.36%
- Average G% [1]: 65.81%
- Growth percent (G%) (MOLT-4): −24.49%
- Growth percent (G%) (DU-145): 42.4%
- Growth percent (G%) (OVCAR-8): 10.25%
- Growth percent (G%) (SK-MEL-28): 106.96%
- Growth percent (G%) (OVCAR-5): 117.77%
- Growth percent (G%) (SNB-19): 90.17%
- Growth percent (G%) (HCT-116): 34.6%
- IC50 (ERK2; read-out: ERK2 IC50 at 100 μM ATP /10mM Ets-1, Table 4): 8.3 ± 1.5 µM
- Growth percent (G%) (OVCAR-4): −99.52%
- Growth percent (G%) (SF-539): 89.92%
- Growth percent (G%) (LOX IMVI): 32.39%
- Growth percent (G%) (SK-MEL-2): 79.89%
- Growth percent (G%) (HL-60 (TB)): −18.8%
- Growth percent (G%) (SK-MEL-5): 67.42%
- Growth percent (G%) (NCI-H460): 83.68%
- Growth percent (G%) (BT-549): 93.67%
- Growth percent (G%) (UO-31): 112.5%
- Growth percent (G%) (HCT-15): 79.63%
- Growth percent (G%) (MALME-3M): 112.5%
- Growth percent (G%) (HT29): 63.02%
- Growth percent (G%) (U251): 57.67%
- Growth percent (G%) (HOP-62): 80.29%
- Growth percent (G%) (SF-268): 84.32%
- Growth percent (G%) (NCI-H23): 66.79%
- Growth percent (G%) (HCC-2998): 100.59%
- Growth percent (G%) (UACC-62): 63.95%
- Growth percent (G%) (MDA-MB-435): 95.88%
- Growth percent (G%) (MDA-MB-468): −9.96%
- Growth percent (G%) (T-47D): 85.06%
- Growth percent (G%) (KM 12): 86.61%
- Growth percent (G%) (IGROV1): 68.31%
- Growth percent (G%) (NCI-H226): 99.44%
- Growth percent (G%) (SW-620): 73.47%
- Growth percent (G%) (SNB-75): 119.73%
- Growth percent (G%) (CCRF-CEM): 2.47%
